Laboratory results as given in ChEMBL document CHEMBL3414514, “Synthesis and pharmacological evaluation of novel bisindole derivatives bearing oximes moiety: identification of novel proapoptotic agents” (Eur J Med Chem, 2015).
pIC50: −log10 of the molar value. Active and inactive are the calls of the source. The rule behind the calls is not given here.

What was measured:
[1] = Cytotoxicity against human SPCA2 cells after 2 days by MTT assay; format: functional, cell-based; settings: SPCA2, 48 h
How it was run: (§1)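 Cells grown in medium with 10% heat-inactivated FBS at 37 C under 5% CO2. Compounds dissolved in medium with 1% DMSO; controls received 1% DMSO. After 2 days, MTT (10 mg/mL) added for 4 h, formazan dissolved in DMSO and absorbance read at 570/630 nm. Survival taken relative to negative control; IC50 by Bliss method (n = 5), at least three independent experiments.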

[2] = Cell cycle arrest in human T24 cells assessed as accumulation at G2 phase at 5 uM after 48 hrs by Rnase A/propidium iodide staining-based flow cytometry (reference value: 3.58%); format: functional; settings: T-24
How it was run: (§2)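 T24 cells exposed to […] for 48 h, washed with ice-cold PBS, then fixed and permeabilized overnight in ice-cold 70% ethanol. RNase A (100 mg/mL) treatment at 37 C for 30 min, then PI staining (1 mg/mL) in the dark at 4 C for 30 min. Flow cytometry gave the percentage of cells in G1, S and G2 phase.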

[3] = Cell cycle arrest in human T24 cells assessed as reduction in CDK4 level after 24 hrs by Western blotting analysis; format: functional, cell-based; settings: T-24
How it was run: (§3)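 T24 cells treated at […] for 24 h and lysed in ice-cold RIPA buffer with protease inhibitors and NaF. Protein measured by Bradford; 30 micrograms per lane run on 12% SDS-PAGE and transferred to PVDF. Blocked 2 h at room temperature, primary antibody overnight at 4 C, HRP secondary (1:2000) 1 h, chemiluminescence detection.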

[4] = Induction of apoptosis in human T24 cells assessed as cytC upregulation at IC50 after 24 hrs by qRT-PCR analysis relative to control; format: functional, cell-based; settings: T-24
[5] = Cell cycle arrest in human T24 cells assessed as accumulation at G2 phase at 10 uM after 48 hrs by Rnase A/propidium iodide staining-based flow cytometry (reference value: 3.58%); format: functional; settings: T-24; how it was run: as §2
HUVEC = assay: Cytotoxicity against human HUVEC cells after 2 days by MTT assay; format: cell-based; settings: 48 h; how it was run: as §1
[6] = Cell cycle arrest in human T24 cells assessed as accumulation at G1 phase at 5 uM after 48 hrs by Rnase A/propidium iodide staining-based flow cytometry (reference value: 34.43%); format: functional; settings: T-24; how it was run: as §2
T-24 [7] = assay: Induction of apoptosis in human T24 cells assessed as pycnosis at 5 to 20 uM after 24 hrs by AO/EB staining-based fluorescence microscopic analysis relative to control; format: functional, cell-based
How it was run: (§4)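 T24 cells seeded at 5 × 10^4 cells/mL on cover slips. Medium was replaced with fresh medium containing 10% FBS and compound at 5, 10 or 20 µM for 24 h. Cover slips were inverted onto AO/EB stain and viewed by fluorescence microscopy. Live cells score uniform green, early apoptotic green-yellow, late apoptotic orange, and necrotic orange without condensed chromatin. Untreated cells served as control.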

[8] = Cytotoxicity against human T24 cells after 2 days by MTT assay; format: functional, cell-based; settings: T-24, 48 h; how it was run: as §1
T-24 [9] = assay: Induction of apoptosis in human T24 cells assessed as necrotic cells at 5 to 20 uM after 24 hrs by AO/EB staining-based fluorescence microscopic analysis; format: functional, cell-based; how it was run: as §4
[10] = Cell cycle arrest in human T24 cells assessed as increase in p21 level after 24 hrs by Western blotting analysis; format: functional, cell-based; settings: T-24; how it was run: as §3
T-24 [11] = assay: Induction of apoptosis in human T24 cells assessed as late apoptotic cells at 10 uM after 24 hrs by annexin-V-FITC/propidium iodide staining-based flow cytometry (reference value: 2.08%); format: functional
[12] = Induction of apoptosis in human T24 cells assessed as caspase-3 upregulation at IC50 after 24 hrs by qRT-PCR analysis relative to control; format: functional, cell-based; settings: T-24
T-24 [13] = assay: Induction of apoptosis in human T24 cells assessed as early apoptotic cells at 5 uM after 24 hrs by annexin-V-FITC/propidium iodide staining-based flow cytometry (reference value: 2.74%); format: functional
T-24 [14] = assay: Induction of apoptosis in human T24 cells assessed as increase in Bax protein expression after 6 to 24 hrs by Western blotting analysis; format: functional, cell-based
[15] = Cell cycle arrest in human T24 cells assessed as accumulation at G1 phase at 20 uM after 48 hrs by Rnase A/propidium iodide staining-based flow cytometry (reference value: 34.43%); format: functional; settings: T-24
HepG2 = assay: Cytotoxicity against human HepG2 cells after 2 days by MTT assay; format: functional, cell-based; settings: HepG2, 48 h; how it was run: as §1
[16] = Induction of apoptosis in human T24 cells assessed as caspase-8 upregulation after 24 hrs by qRT-PCR analysis; format: functional, cell-based; settings: T-24
How it was run: (§5)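 T24 cells treated at […] for 24 h before RNA extraction. SYBR Green qRT-PCR with 500 nM primers: 2 min at 50 C, 10 min at 95 C, then 40 cycles of 15 s at 95 C and 1 min at 60 C. Expression by the ΔCt method against actin, normalized to untreated cells; run in triplicate.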

T-24 [17] = assay: Induction of apoptosis in human T24 cells assessed as reduction in Bcl2 protein expression after 6 to 24 hrs by Western blotting analysis; format: functional, cell-based
How it was run: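 T24 cells exposed at 20 µM for 6, 12 and 24 h, then lysed in ice-cold RIPA with protease and phosphatase inhibitors. Protein was quantified by Bradford, and 30 µg per lane was run on 12% SDS-PAGE and transferred to PVDF. Membranes were blocked 2 h, probed with primary antibody at 4 °C overnight, then HRP secondary (1:2000) for 1 h, with chemiluminescent detection.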

[18] = Induction of apoptosis in human T24 cells assessed as cytC upregulation after 24 hrs by qRT-PCR analysis; format: functional, cell-based; settings: T-24; how it was run: as §5
[19] = Induction of apoptosis in human T24 cells assessed as AIF upregulation after 24 hrs by qRT-PCR analysis; format: functional, cell-based; settings: T-24; how it was run: as §5
[20] = Cell cycle arrest in human T24 cells assessed as increase in p27 level after 24 hrs by Western blotting analysis; format: functional, cell-based; settings: T-24; how it was run: as §3
T-24 [21] = assay: Induction of apoptosis in human T24 cells assessed as increase in caspase-7 protein expression at 20 uM after 6 to 24 hrs by Western blotting analysis; format: functional, cell-based
[22] = Cell cycle arrest in human T24 cells assessed as accumulation at G2 phase at 20 uM after 48 hrs by Rnase A/propidium iodide staining-based flow cytometry (reference value: 3.58%); format: functional; settings: T-24; how it was run: as §2
T-24 [23] = assay: Induction of apoptosis in human T24 cells assessed as increase in caspase-9 protein expression at 20 uM after 6 to 24 hrs by Western blotting analysis; format: functional, cell-based
T-24 [24] = assay: Induction of apoptosis in human T24 cells assessed as condensed nuclei after 24 hrs by Hoechst 33258 staining-based fluorescence microscopic analysis relative to control; format: functional, cell-based
How it was run: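 T24 cells on cover slips treated at […] for 24 h; untreated cells as control. Fixed in 4% paraformaldehyde for 10 min, PBS washes, Hoechst 33258 for 5 min. Nuclei imaged by fluorescence microscopy, excitation 350 nm, emission 460 nm.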

T-24 [25] = assay: Induction of apoptosis in human T24 cells assessed as early apoptotic cells at 10 uM after 24 hrs by annexin-V-FITC/propidium iodide staining-based flow cytometry (reference value: 2.74%); format: functional
T-24 [26] = assay: Induction of apoptosis in human T24 cells assessed as late apoptotic cells at 5 uM after 24 hrs by annexin-V-FITC/propidium iodide staining-based flow cytometry (reference value: 2.08%); format: functional

## COc1ccc2c(c1)/C(=N\O)C(c1c[nH]c3ccc(OC)cc13)=N2
[1]
  pIC50: 5.11
[2]
  Activity: 3.11%
[3]
  Activity: Dose-dependent effect
[4]
  fold change (FC): 8.09
[5]
  Activity: 5.47%
HUVEC
  pIC50: < 4.00
[6]
  Activity: 45%
T-24 [7]
  Activity: Active
[8]
  pIC50: 5.37
T-24 [9]
  Activity: inactive
[10]
  Activity: Dose-dependent effect
T-24 [11]
  Activity: 7.06%
[12]
  fold change (FC): 24.8
T-24 [13]
  Activity: 6.89%
T-24 [14]
  Activity: Dose-dependent effect
[15]
  Activity: 66.9%
HepG2
  pIC50: 5.00
[16]
  Activity: Dose-dependent effect
T-24 [17]
  Activity: Dose-dependent effect
[18]
  Activity: Dose-dependent effect
[19]
  Activity: Dose-dependent effect
[20]
  Activity: Dose-dependent effect
T-24 [21]
  Activity: Active
[22]
  Activity: 4.67%
T-24 [23]
  Activity: Active
T-24 [24]
  Activity: Dose-dependent effect
T-24 [25]
  Activity: 11.9%
T-24 [26]
  Activity: 6.03%
